Assay results as given in ChEMBL document CHEMBL1275392, “Assessment of chemoselective neoglycosylation methods using chlorambucil as a model” (2010).

Key:
CCRF-CEM = assay: Growth inhibition of human CCRF-CEM cells at 10 uM after 7 days by celltiter-glo assay; assay type: functional; settings: 168 h, read-out: GI
OVCAR-8 [1] = assay: Growth inhibition of human OVCAR8 cells at 10 uM after 7 days by celltiter-glo assay; assay type: functional; settings: OVCAR-8, 168 h, read-out: GI
[2] = Growth inhibition of human p53 deficient Hep3B cells after 7 days by celltiter-glo assay; assay type: functional, Hep 3B2; settings: 168 h
Outline: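 Cells seeded at 500 per well in 384-well plates. Compounds came from 30 mM DMSO stocks, serially diluted and tested in quadruplicate. Incubation was 7 d at 37 °C under 5% CO2. Calcein AM (10 μM) and EthD-1 were added, followed by a fluorescence read. CellTiter-Glo lysis was then done for 10 min at room temperature, with a luminescence read. GI50 came from curve fitting.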

NCI-H23 = assay: Growth inhibition of human NCI-H23 cells at 10 uM after 7 days by celltiter-glo assay; assay type: functional; settings: NCI-H23, 168 h, read-out: GI
786-0 [3] = assay: Growth inhibition of human 786-0 cells at 10 uM after 7 days by celltiter-glo assay; assay type: functional; settings: 786-0, 168 h, read-out: GI
EKVX = assay: Growth inhibition of human EKVX cells after 7 days by celltiter-glo assay; assay type: functional; settings: 168 h
SK-MEL-28 [4] = assay: Growth inhibition of human SK-MEL-28 cells after 7 days by celltiter-glo assay; assay type: functional; settings: SK-MEL-28, 168 h
[5] = Growth inhibition of human Hs 578T cells at 10 uM after 7 days by celltiter-glo assay; assay type: functional; settings: 168 h, read-out: GI
PC-3 = assay: Growth inhibition of human PC3 cells after 7 days by celltiter-glo assay; assay type: functional; settings: PC-3, 168 h
SN12C = assay: Growth inhibition of human SN12C cells at 10 uM after 7 days by celltiter-glo assay; assay type: functional; settings: 168 h, read-out: GI
HOP-62 [6] = assay: Growth inhibition of human HOP62 cells at 10 uM after 7 days by celltiter-glo assay; assay type: functional; settings: HOP-62, 168 h, read-out: GI
MDA-MB-468 = assay: Growth inhibition of human MDA-MB-468 cells at 10 uM after 7 days by celltiter-glo assay; assay type: functional; settings: MDA-MB-468, 168 h, read-out: GI
NCI/ADR-RES [7] = assay: Growth inhibition of human NCI/ADR-RES cells at 10 uM after 7 days by celltiter-glo assay; assay type: functional; settings: 168 h, read-out: GI
786-0 [8] = assay: Growth inhibition of human 786-0 cells after 7 days by celltiter-glo assay; assay type: functional; settings: 786-0, 168 h
HOP-62 [9] = assay: Growth inhibition of human HOP62 cells after 7 days by celltiter-glo assay; assay type: functional; settings: HOP-62, 168 h
OVCAR-5 = assay: Growth inhibition of human OVCAR5 cells at 10 uM after 7 days by celltiter-glo assay; assay type: functional; settings: OVCAR-5, 168 h, read-out: GI
SW-620 = assay: Growth inhibition of human SW620 cells at 10 uM after 7 days by celltiter-glo assay; assay type: functional; settings: SW-620, 168 h, read-out: GI
[10] = Ratio of compound GI50 to chlorambucil GI50 for human H1299 cells; assay type: functional
NCI-H460 [11] = assay: Growth inhibition of human NCI-H460 cells after 7 days by celltiter-glo assay; assay type: functional; settings: NCI-H460, 168 h
Malme-3M = assay: Growth inhibition of human MALME-3M cells after 7 days by celltiter-glo assay; assay type: functional; settings: 168 h
A498 [12] = assay: Growth inhibition of human A498 cells after 7 days by celltiter-glo assay; assay type: functional; settings: A498, 168 h
OVCAR-8 [13] = assay: Growth inhibition of human OVCAR8 cells after 7 days by celltiter-glo assay; assay type: functional; settings: OVCAR-8, 168 h
HCT-15 = assay: Growth inhibition of human HCT15 cells at 10 uM after 7 days by celltiter-glo assay; assay type: functional; settings: HCT-15, 168 h, read-out: GI
NCI/ADR-RES [14] = assay: Growth inhibition of human NCI/ADR-RES cells after 7 days by celltiter-glo assay; assay type: functional; settings: 168 h
SK-MEL-28 [15] = assay: Growth inhibition of human SK-MEL-28 cells at 10 uM after 7 days by celltiter-glo assay; assay type: functional; settings: SK-MEL-28, 168 h, read-out: GI
OVCAR-4 = assay: Growth inhibition of human OVCAR4 cells after 7 days by celltiter-glo assay; assay type: functional; settings: OVCAR-4, 168 h
A549 = assay: Growth inhibition of human A549 cells after 7 days by celltiter-glo assay; assay type: functional; settings: A549, 168 h
LOX IMVI = assay: Growth inhibition of human LOXIMVI cells after 7 days by celltiter-glo assay; assay type: functional; settings: 168 h
CAKI-1 = assay: Growth inhibition of human Caki1 cells after 7 days by celltiter-glo assay; assay type: functional; settings: CAKI-1, 168 h
NCI-H522 = assay: Growth inhibition of human NCI-H522 cells after 7 days by celltiter-glo assay; assay type: functional; settings: NCI-H522, 168 h
HT-29 = assay: Growth inhibition of human HT-29 cells at 10 uM after 7 days by celltiter-glo assay; assay type: functional; settings: HT-29, 168 h, read-out: GI
COLO 205 = assay: Growth inhibition of human COLO205 cells at 10 uM after 7 days by celltiter-glo assay; assay type: functional; settings: COLO 205, 168 h, read-out: GI
HOP-92 = assay: Growth inhibition of human HOP92 cells at 10 uM after 7 days by celltiter-glo assay; assay type: functional; settings: HOP-92, 168 h, read-out: GI
MCF7 = assay: Growth inhibition of human MCF7 cells at 10 uM after 7 days by celltiter-glo assay; assay type: functional; settings: MCF7, 168 h, read-out: GI
KM12 = assay: Growth inhibition of human KM12 cells at 10 uM after 7 days by celltiter-glo assay; assay type: functional; settings: KM12, 168 h, read-out: GI
M14 = assay: Growth inhibition of human M14 cells after 7 days by celltiter-glo assay; assay type: functional; settings: M14, 168 h
NCI-H460 [16] = assay: Growth inhibition of human NCI-H460 cells at 10 uM after 7 days by celltiter-glo assay; assay type: functional; settings: NCI-H460, 168 h, read-out: GI
SF-295 [17] = assay: Growth inhibition of human SF295 cells at 10 uM after 7 days by celltiter-glo assay; assay type: functional; settings: SF-295, 168 h, read-out: GI
A498 [18] = assay: Growth inhibition of human A498 cells at 10 uM after 7 days by celltiter-glo assay; assay type: functional; settings: A498, 168 h, read-out: GI
UACC-62 = assay: Growth inhibition of human UACC62 cells after 7 days by celltiter-glo assay; assay type: functional; settings: UACC-62, 168 h
DU-145 = assay: Growth inhibition of human DU145 cells at 10 uM after 7 days by celltiter-glo assay; assay type: functional; settings: DU-145, 168 h, read-out: GI
MOLT-4 = assay: Growth inhibition of human MOLT4 cells after 7 days by celltiter-glo assay; assay type: functional; settings: MOLT-4, 168 h
SF-295 [19] = assay: Growth inhibition of human SF295 cells after 7 days by celltiter-glo assay; assay type: functional; settings: SF-295, 168 h
OVCAR-3 = assay: Growth inhibition of human OVCAR-3 cells at 10 uM after 7 days by celltiter-glo assay; assay type: functional; settings: OVCAR-3, 168 h, read-out: GI

CON(CCCc1ccc(N(CCCl)CCCl)cc1)C1OC[C@@H](O)[C@@H]1O (some centres undefined)
inhibition of growth at 10 µM (CCRF-CEM): 21.2% | inhibition of growth at 10 µM (OVCAR-8 [1]): 68.1% | GI50 [2]: 0.67 µM | inhibition of growth at 10 µM (NCI-H23): 54.4% | inhibition of growth at 10 µM (786-0 [3]): 67.9% | GI50 (EKVX): 37.9 µM | GI50 (SK-MEL-28 [4]): 36.5 µM | inhibition of growth at 10 µM [5]: 139% | GI50 (PC-3): 11.7 µM | inhibition of growth at 10 µM (SN12C): 54.2% | inhibition of growth at 10 µM (HOP-62 [6]): 73.2% | inhibition of growth at 10 µM (MDA-MB-468): 43.9% | inhibition of growth at 10 µM (NCI/ADR-RES [7]): 61.5% | GI50 (786-0 [8]): 6.16 µM | GI50 (HOP-62 [9]): 8.28 µM | inhibition of growth at 10 µM (OVCAR-5): 111% | inhibition of growth at 10 µM (SW-620): 68.1% | RatioGI50 [10]: 13 | GI50 (NCI-H460 [11]): 1.7 µM | GI50 (Malme-3M): 20.2 µM | GI50 (A498 [12]): 21.8 µM | GI50 (OVCAR-8 [13]): 9.13 µM | inhibition of growth at 10 µM (HCT-15): 77.1% | GI50 (NCI/ADR-RES [14]): 4.61 µM | inhibition of growth at 10 µM (SK-MEL-28 [15]): 117% | GI50 (OVCAR-4): 29.2 µM | GI50 (A549): 12.2 µM | GI50 (LOX IMVI): 8.61 µM | GI50 (CAKI-1): 11.5 µM | GI50 (NCI-H522): 10 µM | inhibition of growth at 10 µM (HT-29): 70.7% | inhibition of growth at 10 µM (COLO 205): 93.3% | inhibition of growth at 10 µM (HOP-92): 58.8% | inhibition of growth at 10 µM (MCF7): 32.4% | inhibition of growth at 10 µM (KM12): 97.6% | GI50 (M14): 9.25 µM | inhibition of growth at 10 µM (NCI-H460 [16]): 35.8% | inhibition of growth at 10 µM (SF-295 [17]): 56.6% | inhibition of growth at 10 µM (A498 [18]): 114% | GI50 (UACC-62): 1.69 µM | inhibition of growth at 10 µM (DU-145): 56.8% | GI50 (MOLT-4): 1.22 µM | GI50 (SF-295 [19]): 6.47 µM | inhibition of growth at 10 µM (OVCAR-3): 85.3%
